Results taken from the EternaBench riboswitch data.

Tested on: MS2 coat protein
Experiment: apparent Kd, MS2 coat protein; higher = weaker binding; RNA-MaP array; FMN 200 µM where present
Outline: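 Stalled E. coli RNA polymerase produced the designs on Illumina sequencing-chip clusters. SNAP-549-labelled MS2 coat protein was added from 0.7 or 1.5 nM, doubling to 3 µM, without and then with constant ligand, in 100 mM Tris-HCl pH 7.5, 80 mM KCl, 4 mM MgCl2, BSA, DTT, yeast tRNA and Tween-20. The apparent Kd is the median of filtered per-cluster fits of green signal normalised to red-channel RNA signal and control-cluster median Fmax.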

[1] = designed as: ON switch for flavin mononucleotide, no ligand
[2] = ligand present: flavin mononucleotide, designed as: ON switch for flavin mononucleotide
[3] = designed as: OFF switch for flavin mononucleotide, no ligand
[4] = ligand present: flavin mononucleotide, designed as: OFF switch for flavin mononucleotide

| Sequence | apparent Kd [1] | apparent Kd [2] | apparent Kd [3] | apparent Kd [4] |
| --- | --- | --- | --- | --- |
| GUGGUCAGACAUGAGGAUCACCCAUGUGGAAUAAAUAAGGACAAGGAUAUGGAAUAUAGGAUAUACCAGAAGGUGUGGUUGGUG | 70 nM | 86 nM | – | – |
| GCCUGUGAAGGAUAUACAUGAGGAUCACCCAUGUGGCGGAUAUACCCGCCGAGACCGUGUAGAAGGUCAUAGUA | – | – | 44 nM | 40.8 nM |
| AUUAUUGACAUAGGAUAUUGUUACAUGAGGAUCACCCAUGUUAUUUGGGAAUUAGGAAUAUUUUACAAGAAGGAUGUUGUUACA | 106 nM | 72.5 nM | – | – |
| AAAAAACAUGAGGAUCACCCAUGUGAGGAUAUGAUGCGAAUAAAGAAAGAAGAAAGCAUCAGAAGGCACAUAUG | – | – | 86.6 nM | 254 nM |
| UUGGACGUCGUAGGAUAUUUAGGAUAUUCCUACAUGAGGAUCACCCAUGUUGACAUGGAAGAAGGACAGAAGGACGAUGUCCAU | 24.1 nM | 8.23 nM | – | – |
| GCGAUGAUCGAGAAGGCCACUACAUGAGGAUCACCCAUGUCGUGGUGUAUUGGAGGAUAUCGAUUGGCGCCUUAUGAGGACAUG | – | – | 5.49 nM | 8.22 nM |
| GGGCCGGUGGAGAAGGAGCUUGCGAAACGCAUGCUAGGAUAUCCACAUGAGGAUCACCCAUGUGGGAAUAUCUGAUUUUCGCAG | – | – | 4.36 nM | 4.84 nM |
| AAGACAUGAGGAUCACCCAUGUAAAGACCGGUCGAUCAAUGUGAGGAUAUACCAUAAUUGAUAGGGUAGAAGGCACUGGGUUGA | 168 nM | 128 nM | – | – |
| UUAAAUCAUGUAGGAUAUGCAUGGCGAAGCUACGCAGAAGGACAUGAGGAUCACCCAUGUUAUAGCUACCCAGUUCGGUGGCAA | – | – | 96.1 nM | 221 nM |
| CAAAGUUGGUAAGGAUAUCCCACAUUAUUCUGACCCGUGCAAGCUACAUGAGGAUCACCCAUGUGGGAGAAGGUGCGUUAUAGA | – | – | 121 nM | 160 nM |
| UAUAUGUCAGGAUAUUAGUUGAGUUAGAAUUUAUCCUCUGCUGAGAAGGGACAUGAGGAUCACCCAUGUUCCUC | – | – | 15.1 nM | 31.5 nM |
| CCGGCAUAGGAGGAUAUAGGAGUCGAUAGACACCUAGAAGGCCUGACAUGAGGAUCACCCAUGUGUCCUACCGG | – | – | 14.1 nM | 23.2 nM |
| UCAUUAUAAAUCCAUCAUAACUACAUGAGGAUCACCCAUGUGCAGGAUAUCGAUUAUUUAACUAACGAGAAGGGCAUUUACAGA | – | – | 50.1 nM | 169 nM |
| UGUCUAUUUGAAGGAUAUCUAAGCAUAAACCAGAGAGAAGGUCAAUUAUACAUGAGGAUCACCCAUGUUGAGAUUAAUGGGUUU | – | – | 20.5 nM | 26.4 nM |
| AAGUCUGGACGAGGAUAUCAGUUGUAUCUAGCAUCAACAUGAGGAUCACCCAUGUUGCAAUAGGGUGAGAAGGCGUUUGGGCAA | 150 nM | 20.6 nM | – | – |
| AGUGUCAUCGAGAAGGCCUCAACAUGAGGAUCACCCAUGUUGCAAAAUGGGAGGAUAUCGAAAAAACAGCUACGUUUCGUAGCA | 22.6 nM | 5.17 nM | – | – |
| AGUUAAUAUCGAGGAUAUCCUCAGAAACAUGAGGAUCACCCAUGUAGAAUGGGAGAAGGCGAUAUUAACAGCAUGUUACAUGCA | 182 nM | 27.9 nM | – | – |
| UCGUAUAUACAAGGAUAUCAAUUAUUGCUAAAUACAACAUGAGGAUCACCCAUGUAACUAUGGAGUGAGAAGGUGUAAUGACUU | 740 nM | 603 nM | – | – |
| GGAGCAACAUGAGGAUCACCCAUGUAGGAUAUCGCUAUUGUAAUCAUGAAACAUGAUUACAAUAGCGAGAAGGACAUAUGCUAA | – | – | 10.6 nM | 12.5 nM |
| AAUUCACAUGAGGAUCACCCAUGUCAGGAUAUGGUUUCACGGGUUUCGGUGCGUGAGGCCAGAAGGGACAGCUA | – | – | 61 nM | 73.7 nM |
| UCUGCCGCCGUGAGGAUAUGCCCGCGAAAACGCGGGCAGAAGGCACAUGAGGAUCACCCAUGUCCCGCGGUUUU | – | – | 16.1 nM | 36.7 nM |
| AAGAUGUCAGGAUAUGCUGCUCGUCACUUGCGUGAUGAGUAGCAGAAGGGACAUGAGGAUCACCCAUGUAAAGA | – | – | 154 nM | 244 nM |
| CAAUUCCGAGGAUAUACAUGAGGAUCACCCAUGUCGGGCCUCAGCGUUUAGCGCUUAAGUAGAAGGUGGGUUUC | – | – | 40.7 nM | 54.5 nM |
| GGUAUACAUGAGGAUCACCCAUGUCGUAUGACAUGAGGAUAUGUACAGACUUCGGUCUGUACAGAAGGCGUGUGUC | 362 nM | 158 nM | – | – |

| Sequence | apparent Kd [1] | apparent Kd [2] | apparent Kd [3] | apparent Kd [4] |
| --- | --- | --- | --- | --- |
| UAUGGUAAAGUCAGGAUAUACGUACGUCGUUCUAGGUAGAAGGGACAUGAGGAUCACCCAUGUAUGAUAGUGUU | – | – | 46.5 nM | 42.8 nM |
| CACGUCCACACAGGAUAUGCUGGACUUUGUCCAGCAGAAGGGUGACAACAUGAGGAUCACCCAUGUAGGACGUGUAUAUUUAAU | 1040 nM | 196 nM | – | – |
| CGCUGUCACGCAGGAUAUGCAUUGGAUUACAAUGCAGAAGGGCGAUUACAUGAGGAUCACCCAUGUGUAGACAGUGAAGAAGAG | 300 nM | 42.3 nM | – | – |
| GCCAUCGCAUGAGGAUAUGCUCCCGUUUCGGGAGCAGAAGGCAUGUCAUAAGACAUGAGGAUCACCCAUGUAGAUAAGAUGGCA | 310 nM | 11.4 nM | – | – |
| CCUUUUGUAUAAGGAUAUGUAACAAGGUGUAGGUUUGUAGGACUUGCGCUUACAGAAGGUAUACAUGAGGAUCACCCAUGUCGA | – | – | 29.9 nM | 157 nM |
| CGCUAAGAUGGGUCUAAUGGACCAUAGGAUAUGCUUGUACAUGAGGAUCACCCAUGUAAUAUUGUGCAGAAGGGUGGAUUUGCG | 26.4 nM | 19.6 nM | – | – |
| AGGGCUUAAUGGCCCUAUGAGAUGAGAAGGGUAGGAGGGUGGAAGUACAUGAGGAUCACCCAUGUACAGGAUAUCAUGCCGAUU | – | – | 6.32 nM | 6.07 nM |
| CUUUUGUGAGGAUAUCAGUAGUAAAUAAAUAAAAUUACUUCUGAGAAGGCACAUGAGGAUCACCCAUGUUCCUC | – | – | 34.1 nM | 251 nM |
| UCUCGGAGCAGAGGAUAUUACAUGAGGAUCACCCAUGUAUGAACCAAUAGCUGGAAACAGCAAUGUAAGAAGGCUGCUCCGACA | – | – | 12.4 nM | 169 nM |
| GCUGCAUGCAGAGGAUAUAUAACAUGAGGAUCACCCAUGUUAAUAAUAUGGAUAAACCAGAUAGUAUAGAAGGCUGCAUGCAGC | – | – | 19.5 nM | 23.8 nM |
| ACUUUACGAGGAUAUACUGUCGGGCCUCGGGCGUCCCUGCGACAUGAGGAUCACCCAUGUAGAAGGCGUUUACU | – | – | 20.6 nM | 35.2 nM |
| GCAUCCUGGUAGAAGGGACAUCGGCUGGUAAGCAUCAUCUCCUUCUCACAUGAGGAUCACCCAUGUCAGGAUAUACCAGGACGC | – | – | 12.3 nM | 42.1 nM |
| AUAUCAUACCAAGGAUAUUUAGGACUUGUGUAGACAUGAGGAUCACCCAUGUGGCGUUAGUCACGGGAGAAGGUGGUAUGAUAU | 83 nM | 18.5 nM | – | – |
| GCGCAGCUGGGUGAGGAUAUCGGUGGUAAAACAUGAGGAUCACCCAUGUCCGGAGCUCGGACUUCCGAGAAGGCACCCGGCUGCA | 39 nM | 9.8 nM | – | – |
| GGGUACAUCGGAGGAUAUCAUGUAAAUACAUGAGGAUCACCCAUGUCGAUGGAGACAUCGGAGAUUGAGAAGGCCGAUGUAACG | 183 nM | 9.47 nM | – | – |
| GUCGGAUGUAUAGGAUAUCGACUGGAAUACAGUCGAGAAGGAUACAUGAGGAUCACCCAUGUAAUAAUAAUAAUAAUAACCGAC | – | – | 12.5 nM | 24 nM |
| GCGCGCGCAGGAUAUACAAUUGUGUGUGGAAACGCGCGCGUACAUGAGGAUCACCCAUGUAGAAGGGUGUGUGU | – | – | 445 nM | 198 nM |
| UAAAAGUAGGUAGGAUAUCAUCACGGAAGAUCCUGGAUACUUAGUACAUGAGGAUCACCCAUGUAUGAGAAGGACCAGUGUUUG | – | – | 12.5 nM | 14.8 nM |
| UAUUAGUAAGGAUAUGAGACGUAGGACUUCGGUCCUACGUCUCAGAAGGUACAUGAGGAUCACCCAUGUUUAUU | – | – | 17.1 nM | 26.1 nM |
| UUCCUCACUUCUUUGACUCACAUGAGGAUCACCCAUGUAAUAUAGGAUAUGCAUUUUAUUUCUUUGCAGAAGGAUAUUAGUUUU | – | – | 44.8 nM | 141 nM |
| UGUUAUUAGACAGGAUAUUGAAUGUUAAGUAUUAACAUGAGGAUCACCCAUGUAUUUGAUUGGUACAAGAAGGGUCAUGUUUGU | 323 nM | 659 nM | – | – |
| UUUGUGUGAGGAUAUUAAUUGCAAGCGAAUAGGCUUGUGAUUGAGAAGGCACAUGAGGAUCACCCAUGUUCCUU | – | – | 18.1 nM | 151 nM |
| GGCUCCGCUCGAGGAUAUAGCUGCAUGUAGUGUCCUGAGGCACAUGAGGAUCACCCAUGUGUAGGCUAGAAGGCGACGGAAGCU | – | – | 142 nM | 176 nM |
| UUAUACAUUCGAGGAUAUCGGUGAGAAAUCUUUCGAGAAGGCGAUUCAUGAUGUAUUAUCCUGGACAUGAGGAUCACCCAUGUA | 148 nM | 92.5 nM | – | – |
